Assay results: ChEMBL document CHEMBL1152281, “2-Alkylamino- and alkoxy-substituted 2-amino-1,3,4-oxadiazoles-O-Alkyl benzohydroxamate esters replacements retain the desired inhibition and selectivity against MEK (MAP ERK kinase)” (Bioorg Med Chem Lett, 2008)
Converted amounts (≈) assume the structure as drawn. The source made the active and inactive calls. No cut-off for these calls is given here.

Assays:
[1] = Solubility in sodium phosphate buffer at pH 6.5 by HPLC
[2] = Metabolic stability in human liver microsomes assessed as half life
[3] = tested on: Mus musculus; assay: Toxicity in mouse Colon 26 cells implanted mouse assessed as body weight loss at 150 mg/kg, po administered BID on day 9 to day 15; assay type: organism-based; set-up: dose 150 mg/kg, route oral; details: in vivo
In short: (§1)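 Mice bearing subcutaneous Colon 26 tumours were gavaged daily or BID on days 9–15 (3 per group). Toxicity was taken as maximum treatment-related weight loss, expressed as percent of mean group weight at initial treatment, with the day of maximum loss recorded; a net weight gain is noted as "+". Vehicle was 5% EtOH + 5% Tween 80 in saline.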

[4] = tested on: Mus musculus; assay: Toxicity in mouse Colon 26 cells implanted mouse assessed as body weight loss at 300 mg/kg, po administered on day 9 to day 15; assay type: organism-based; set-up: dose 300 mg/kg, route oral; details: in vivo; in short: as §1
[5] = tested on: Colon 26; assay: Antitumor activity against mouse Colon 26 cells implanted in mouse at 200 mg/kg, po administered on day 9 to day 15; assay type: functional
[6] = tested on: Colon 26; assay: Antitumor activity against mouse Colon 26 cells implanted in mouse assessed as <62 mg decrease in tumor mass at 50 mg/kg, po administered BID on day 9 to day 15; assay type: functional, organism-based; set-up: dose 50 mg/kg
[7] = tested on: Colon 26; assay: Antitumor activity against mouse Colon 26 cells implanted in mouse assessed as 50% decrease in tumor mass at 50 mg/kg, po administered BID on day 9 to day 15; assay type: functional, organism-based; set-up: dose 50 mg/kg
[8] = tested on: Mus musculus; assay: Toxicity in mouse Colon 26 cells implanted mouse assessed as increase in body weight at 100 mg/kg, po administered on day 9 to day 15; assay type: organism-based; set-up: dose 100 mg/kg, route oral; details: in vivo; in short: as §1
[9] = tested on: Colon 26; assay: Antitumor activity against mouse Colon 26 cells implanted in mouse assessed as <62 mg decrease in tumor mass at 300 mg/kg, po administered on day 9 to day 15; assay type: functional, organism-based; set-up: dose 300 mg/kg
[10] = tested on: Colon 26; assay: Antitumor activity against mouse Colon 26 cells implanted in mouse at 150 mg/kg, po administered BID on day 9 to day 15; assay type: functional
[11] = tested on: Mus musculus; assay: Ex vivo inhibition of MEK in mouse Colon 26 cells implanted mouse assessed as suppression of ERK-phosphorylation at 100 mg/kg, po after 10 hrs by Western blot; assay type: functional, organism-based; set-up: dose 100 mg/kg
In short: (§2)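 Mice bearing subcutaneous colon 26 tumours received a single oral dose. At each time point tumours were excised, and p-ERK levels were measured by Western blot against vehicle-treated controls.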

[12] = tested on: Colon 26; assay: Antitumor activity against mouse Colon 26 cells implanted in mouse assessed as <62 mg decrease in tumor mass at 100 mg/kg, po administered BID on day 9 to day 15; assay type: functional, organism-based; set-up: dose 100 mg/kg
[13] = tested on: Colon 26; assay: Antitumor activity against mouse Colon 26 cells implanted in mouse at 300 mg/kg, po administered on day 9 to day 15; assay type: functional
[14] = tested on: Mus musculus; assay: Toxicity in mouse Colon 26 cells implanted mouse assessed as increase in body weight at 50 mg/kg, po administered BID on day 9 to day 15; assay type: organism-based; set-up: dose 50 mg/kg, route oral; details: in vivo; in short: as §1
[15] = tested on: Colon 26; assay: Antitumor activity against mouse Colon 26 cells implanted in mouse at 100 mg/kg, po administered on day 9 to day 15; assay type: functional
[16] = tested on: Mus musculus; assay: Ex vivo inhibition of MEK in mouse Colon 26 cells implanted mouse assessed as suppression of ERK-phosphorylation at 12.5 mg/kg, po after 10 hrs by Western blot; assay type: functional, organism-based; set-up: dose 12.5 mg/kg; in short: as §2
[17] = tested on: Mus musculus; assay: Toxicity in mouse Colon 26 cells implanted mouse assessed as increase in body weight at 100 mg/kg, po administered BID on day 9 to day 15; assay type: organism-based; set-up: dose 100 mg/kg, route oral; details: in vivo; in short: as §1
[18] = tested on: Colon 26; assay: Antitumor activity against mouse Colon 26 cells implanted in mouse at 100 mg/kg, po administered BID on day 9 to day 15; assay type: functional
[19] = tested on: Colon 26; assay: Antitumor activity against mouse Colon 26 cells implanted in mouse at 50 mg/kg, po administered BID on day 9 to day 15; assay type: functional
[20] = tested on: Mus musculus; assay: Toxicity in mouse Colon 26 cells implanted mouse assessed as body weight loss at 200 mg/kg, po administered on day 9 to day 15; assay type: organism-based; set-up: dose 200 mg/kg, route oral; details: in vivo; in short: as §1
[21] = tested on: Colon 26; assay: Antitumor activity against mouse Colon 26 cells implanted in mouse assessed as <62 mg decrease in tumor mass at 150 mg/kg, po administered BID on day 9 to day 15; assay type: functional, organism-based; set-up: dose 150 mg/kg
[22] = tested on: Colon 26; assay: Antitumor activity against mouse Colon 26 cells implanted in mouse assessed as <62 mg decrease in tumor mass at 100 mg/kg, po administered on day 9 to day 15; assay type: functional, organism-based; set-up: dose 100 mg/kg
[23] = tested on: Colon 26; assay: Antitumor activity against mouse Colon 26 cells implanted in mouse assessed as 50% decrease in tumor mass at 100 mg/kg, po administered BID on day 9 to day 15; assay type: functional, organism-based; set-up: dose 100 mg/kg
[24] = tested on: Mus musculus; assay: Toxicity in mouse Colon 26 cells implanted mouse assessed as body weight loss at 100 mg/kg, po administered BID on day 9 to day 15; assay type: organism-based; set-up: dose 100 mg/kg, route oral; details: in vivo; in short: as §1

Work on `Fc1cc(I)ccc1Nc1c(-c2nnc(NCCCN3CCOCC3)o2)ccc(F)c1F` yielded a solubility [1] of less than 3 µg/mL and a half-life [2] of 40 min.

In the case of `NCCNc1nnc(-c2ccc(F)c(F)c2Nc2ccc(I)cc2F)o1`, the solubility [1] is reported as less than 3 µg/mL and the half-life [2] is reported as 40 min.

With `CNCCNc1nnc(-c2ccc(F)c(F)c2Nc2ccc(I)cc2F)o1` the Activity [3] was 4%, the Activity [4] was 4.5% and the LCK [5] was 0.3. The Activity [6] was “inactive”, the solubility [1] was 6.7 µg/mL (≈ 13.7 µM) and the Activity [7] was “inactive”. The Activity [8] was “Toxic”, the Activity [9] was “Active” and the LCK [10] was 0.4. For the same molecule, the Activity [11] was “Active”, the Activity [12] was “Active” and the LCK [13] was 0.3. The Activity [14] was “Toxic”, the LCK [15] was 0 and the Activity [16] was “Active”. For the same molecule, the Activity [17] was “Toxic”, the LCK [18] was 0.2 and the LCK [19] was 0.1. For the same molecule, the Activity [20] was 0.1%, the half-life [2] was 40 min and the Activity [21] was “Active”. The Activity [22] was “inactive”.

In the case of `OCCCCCNc1nnc(-c2ccc(F)c(F)c2Nc2ccc(I)cc2F)o1`, the solubility [1] is reported as less than 3 µg/mL and the half-life [2] is reported as 40 min.

Molecule `COCCCNc1nnc(-c2ccc(F)c(F)c2Nc2ccc(I)cc2F)o1` has a solubility [1] of less than 3 µg/mL and a half-life [2] of 35 min.

In the case of `NCCCNc1nnc(-c2ccc(F)c(F)c2Nc2ccc(I)cc2F)o1`, the solubility [1] is reported as 5.4 µg/mL (≈ 11 µM) and the half-life [2] is reported as 40 min.

`OCCCCNc1nnc(-c2ccc(F)c(F)c2Nc2ccc(I)cc2F)o1` showed a solubility [1] of less than 3 µg/mL and a half-life [2] of 40 min.

`CCN(CC)CCCNc1nnc(-c2ccc(F)c(F)c2Nc2ccc(I)cc2F)o1` showed a solubility [1] of less than 3 µg/mL and a half-life [2] of 40 min.

For `O=C(NOCC1CC1)c1ccc(F)c(F)c1Nc1ccc(I)cc1Cl` [CI-1040], the Activity [23] was “inactive”, the Activity [24] was 4.8% and the Activity [12] was “inactive”. For the same molecule, the LCK [18] was 0.1 and the half-life [2] was 8 min.

Molecule `OCCCNc1nnc(-c2ccc(F)c(F)c2Nc2ccc(I)cc2F)o1` has a solubility [1] of less than 3 µg/mL and a half-life [2] of 40 min.

For `Nc1nnc(-c2ccc(F)c(F)c2Nc2ccc(I)cc2F)o1`, the solubility [1] was less than 3 µg/mL.

`OCCNc1nnc(-c2ccc(F)c(F)c2Nc2ccc(I)cc2F)o1` gave a solubility [1] of less than 3 µg/mL and a half-life [2] of 40 min.
